Tests used:
[1] = Distribution coefficient, logD of the compound; format: physicochemical; details: octanol/water
[2] = Volume of distribution at steady state in mouse at 0.5 mg/kg, iv or 100 mg/kg, po; format: ADME, organism-based; details: in vivo, read-out: Vdss
[3] = Half life in mouse at 0.5 mg/kg, iv; format: ADME, organism-based; details: in vivo
[4] = Cmax in mouse at 100 mg/kg, po; format: ADME, organism-based; parameters: dose 100 mg/kg, route oral; details: in vivo
[5] = tested on: Mus musculus; test: Acute toxicity in mouse at 100 mg/kg, po; format: organism-based; details: in vivo
Method in brief: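 Observed for visible signs of toxicity during a mouse pharmacokinetic study after an oral 100 mg/Kg dose. This was not a maximum tolerated dose study.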

[6] = Intrinsic clearance in rat hepatocytes assessed per million cells; format: ADME, cell-based, Hepatocyte; details: read-out: CLH
[7] = Unbound fraction in mouse plasma at 0.5 mg/kg, iv or 100 mg/kg, po; format: ADME, organism-based
[8] = Clearance in mouse at 0.5 mg/kg, iv; format: ADME, organism-based; details: in vivo

| SMILES | logD [1] | further results |
| --- | --- | --- |
| CCS(=O)(=O)c1cc(Nc2ncc(F)c(N(C)c3cc(CO)c(C)cc3C)n2)ccc1N1C[C@@H]2C[C@H]1CN2C | 2.5 | Vd [2]: 1.4 L/kg; half-life [3]: 60 min; Cmax [4]: 7.7 µM; Activity [5]: Non-Toxic; hepatocyte CLint [6]: 11 µL/min/1e6 cells; fraction unbound [7]: 0.029; clearance [8]: 22 mL/min/kg |
| CCS(=O)(=O)c1cc(Nc2ncc(F)c(N(C)c3cc(CO)c(C)cc3C)n2)ccc1N1CCN(C)CC1 | 3.8 |  |
| CN(c1cc(CO)ccc1Cl)c1nc(Nc2cc(N3CCOCC3)cc(S(C)(=O)=O)c2)ncc1F | 3.7 |  |
| CCS(=O)(=O)c1cc(Nc2ncc(F)c(N(C)c3cc(CO)c(C)cc3C)n2)cc(N2CCOCC2)c1 | 3.8 |  |
| CCS(=O)(=O)c1cc(Nc2ncc(F)c(N(Cc3ccccc3F)c3cc(CO)ccc3C)n2)ccc1N1CCN(C)CC1 | 3.3 |  |

The next lines start with results.

| logD [1] | SMILES | further results |
| --- | --- | --- |
| 3.7 | COCc1ccc(C)c(N(C)c2nc(Nc3cc(N4CCOCC4)cc(S(C)(=O)=O)c3)ncc2F)c1 |  |
| 3 | Cc1cc(C)c(N(C)c2nc(Nc3ccc(N4CCN(C)CC4)cc3)ncc2F)cc1CO |  |
| 2.8 | CCS(=O)(=O)c1cc(Nc2ncc(F)c(N(Cc3ccccc3)c3cc(CO)ccc3C)n2)ccc1N1CCN(C)CC1 |  |
